In ChEMBL document CHEMBL1145255, “Synthesis and antifungal activity of 5-arylamino-4,7-dioxobenzo[b]thiophenes” (2005):
≈ marks a conversion by molar mass, not a printed value.

Assays:
Format in all cases: functional
Pichia kudriavzevii = test: In vitro minimum inhibitory concentration against Candida krusei Berkout KCCM 11655 strain at 37 degree C after 1 day of treatment; conditions: KCCM 11655, 24 h
Method in brief: (§1)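 Two-fold broth dilution MIC in modified Sabouraud dextrose broth, inoculum about 1 × 10⁵ cells/mL, incubated at 37 °C. MIC was read after 1 day for the Candida species and after 2 days for A. niger.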

Aspergillus niger = test: In vitro minimum inhibitory concentration against Aspergillus niger KCTC 1231 strain at 37 degree C after 2 day of treatment; conditions: KCTC 1231, 48 h; method in brief: as §1
Candida albicans = test: In vitro minimum inhibitory concentration against Candida albicans Berkout KCCM 50235 strain at 37 degree C after 1 day of treatment; conditions: KCCM 50235, 24 h; method in brief: as §1
Candida tropicalis = test: In vitro minimum inhibitory concentration against Candida tropicalis Berkout KCCM 50662 strain at 37 degree C after 1 day of treatment; conditions: KCCM 50662, 24 h; method in brief: as §1

MIC (Pichia kudriavzevii)	MIC (Aspergillus niger)	MIC (Candida albicans)	MIC (Candida tropicalis)	SMILES
25 µg/mL (≈ 68.3 µM)	12.5 µg/mL (≈ 34.2 µM)	12.5 µg/mL (≈ 34.2 µM)	6.3 µg/mL (≈ 17.2 µM)	COC(=O)c1cc2c(s1)C(=O)C(Cl)=C(Nc1ccc(F)cc1)C2=O
6.3 µg/mL (≈ 19.2 µM)	50 µg/mL (≈ 153 µM)	50 µg/mL (≈ 153 µM)	3.2 µg/mL (≈ 9.78 µM)	COC(=O)c1cc2c(s1)C(=O)C=C(Nc1ccc(C)cc1)C2=O
1.6 µg/mL (≈ 4.52 µM)	> 50 µg/mL	12.5 µg/mL (≈ 35.3 µM)	0.4 µg/mL (≈ 1.13 µM)	O=C1C(Nc2ccc(Cl)cc2)=C(Cl)C(=O)c2sc(CO)cc21
6.3 µg/mL (≈ 14.3 µM)	50 µg/mL (≈ 114 µM)	50 µg/mL (≈ 114 µM)	0.2 µg/mL (≈ 0.455 µM)	COC(=O)c1cc2c(s1)C(=O)C=C(Nc1ccc(I)cc1)C2=O
1.6 µg/mL (≈ 5 µM)	12.5 µg/mL (≈ 39.1 µM)	6.3 µg/mL (≈ 19.7 µM)	3.2 µg/mL (≈ 10 µM)	O=C1C(Nc2ccccc2)=C(Cl)C(=O)c2sc(CO)cc21
25 µg/mL (≈ 65.4 µM)	25 µg/mL (≈ 65.4 µM)	12.5 µg/mL (≈ 32.7 µM)	6.3 µg/mL (≈ 16.5 µM)	COC(=O)c1cc2c(s1)C(=O)C(Cl)=C(Nc1ccc(Cl)cc1)C2=O
0.8 µg/mL (≈ 2.4 µM)	50 µg/mL (≈ 150 µM)	50 µg/mL (≈ 150 µM)	1.6 µg/mL (≈ 4.79 µM)	Cc1ccc(NC2=C(Cl)C(=O)c3sc(CO)cc3C2=O)cc1
3.2 µg/mL (≈ 8.47 µM)	50 µg/mL (≈ 132 µM)	3.2 µg/mL (≈ 8.47 µM)	6.3 µg/mL (≈ 16.7 µM)	COC(=O)c1cc2c(s1)C(=O)C(Cl)=C(Nc1ccc(OC)cc1)C2=O
12.5 µg/mL (≈ 41.5 µM)	0.8 µg/mL (≈ 2.65 µM)	0.8 µg/mL (≈ 2.65 µM)	0.8 µg/mL (≈ 2.65 µM)	O=C1C(Nc2ccc(O)cc2)=CC(=O)c2sc(CO)cc21
1.6 µg/mL (≈ 4.74 µM)	50 µg/mL (≈ 148 µM)	12.5 µg/mL (≈ 37 µM)	0.4 µg/mL (≈ 1.18 µM)	O=C1C(Nc2ccc(F)cc2)=C(Cl)C(=O)c2sc(CO)cc21
25 µg/mL (≈ 83.5 µM)	3.2 µg/mL (≈ 10.7 µM)	> 50 µg/mL	25 µg/mL (≈ 83.5 µM)	Cc1ccc(NC2=CC(=O)c3sc(CO)cc3C2=O)cc1
> 50 µg/mL	> 50 µg/mL	> 50 µg/mL	25 µg/mL (≈ 113 µM)	COC(=O)c1cc2c(s1)C(=O)C=CC2=O
12.5 µg/mL (≈ 31.9 µM)	50 µg/mL (≈ 127 µM)	50 µg/mL (≈ 127 µM)	0.2 µg/mL (≈ 0.51 µM)	COC(=O)c1cc2c(s1)C(=O)C=C(Nc1ccc(Br)cc1)C2=O
> 25 µg/mL	25 µg/mL (≈ 82.4 µM)	50 µg/mL (≈ 165 µM)	12.5 µg/mL (≈ 41.2 µM)	O=C1C(Nc2ccc(F)cc2)=CC(=O)c2sc(CO)cc21
25 µg/mL (≈ 75.5 µM)	> 50 µg/mL	> 50 µg/mL	25 µg/mL (≈ 75.5 µM)	COC(=O)c1cc2c(s1)C(=O)C=C(Nc1ccc(F)cc1)C2=O
25 µg/mL (≈ 58.6 µM)	25 µg/mL (≈ 58.6 µM)	0.8 µg/mL (≈ 1.87 µM)	3.2 µg/mL (≈ 7.5 µM)	COC(=O)c1cc2c(s1)C(=O)C(Cl)=C(Nc1ccc(Br)cc1)C2=O
25 µg/mL (≈ 79.3 µM)	3.2 µg/mL (≈ 10.1 µM)	3.2 µg/mL (≈ 10.1 µM)	0.8 µg/mL (≈ 2.54 µM)	COc1ccc(NC2=CC(=O)c3sc(CO)cc3C2=O)cc1
50 µg/mL (≈ 257 µM)	50 µg/mL (≈ 257 µM)	> 50 µg/mL	25 µg/mL (≈ 129 µM)	O=C1C=CC(=O)c2sc(CO)cc21
1.6 µg/mL (≈ 3.59 µM)	50 µg/mL (≈ 112 µM)	50 µg/mL (≈ 112 µM)	1.6 µg/mL (≈ 3.59 µM)	O=C1C(Nc2ccc(I)cc2)=C(Cl)C(=O)c2sc(CO)cc21

MIC (Pichia kudriavzevii)	MIC (Aspergillus niger)	MIC (Candida albicans)	MIC (Candida tropicalis)	SMILES
25 µg/mL (≈ 60.8 µM)	3.2 µg/mL (≈ 7.78 µM)	50 µg/mL (≈ 122 µM)	1.6 µg/mL (≈ 3.89 µM)	O=C1C(Nc2ccc(I)cc2)=CC(=O)c2sc(CO)cc21
25 µg/mL (≈ 69.1 µM)	50 µg/mL (≈ 138 µM)	0.8 µg/mL (≈ 2.21 µM)	12.5 µg/mL (≈ 34.5 µM)	COC(=O)c1cc2c(s1)C(=O)C(Cl)=C(Nc1ccc(C)cc1)C2=O
12.5 µg/mL (≈ 35.4 µM)	0.8 µg/mL (≈ 2.26 µM)	0.8 µg/mL (≈ 2.26 µM)	0.8 µg/mL (≈ 2.26 µM)	O=C1C(Nc2ccc(C(F)(F)F)cc2)=CC(=O)c2sc(CO)cc21
25 µg/mL (≈ 60.1 µM)	50 µg/mL (≈ 120 µM)	12.5 µg/mL (≈ 30.1 µM)	1.6 µg/mL (≈ 3.85 µM)	COC(=O)c1cc2c(s1)C(=O)C(Cl)=C(Nc1ccc(C(F)(F)F)cc1)C2=O
25 µg/mL (≈ 72.8 µM)	> 50 µg/mL	> 50 µg/mL	6.3 µg/mL (≈ 18.3 µM)	COC(=O)c1cc2c(s1)C(=O)C=C(Nc1ccc(OC)cc1)C2=O
0.8 µg/mL (≈ 2.01 µM)	50 µg/mL (≈ 125 µM)	50 µg/mL (≈ 125 µM)	0.8 µg/mL (≈ 2.01 µM)	O=C1C(Nc2ccc(Br)cc2)=C(Cl)C(=O)c2sc(CO)cc21
6.3 µg/mL (≈ 17.3 µM)	50 µg/mL (≈ 137 µM)	12.5 µg/mL (≈ 34.4 µM)	0.8 µg/mL (≈ 2.2 µM)	COC(=O)c1cc2c(s1)C(=O)C(Cl)=C(Nc1ccc(O)cc1)C2=O
6.3 µg/mL (≈ 22.1 µM)	0.8 µg/mL (≈ 2.8 µM)	50 µg/mL (≈ 175 µM)	0.8 µg/mL (≈ 2.8 µM)	O=C1C(Nc2ccccc2)=CC(=O)c2sc(CO)cc21
3.2 µg/mL (≈ 8.25 µM)	50 µg/mL (≈ 129 µM)	50 µg/mL (≈ 129 µM)	0.4 µg/mL (≈ 1.03 µM)	O=C1C(Nc2ccc(C(F)(F)F)cc2)=C(Cl)C(=O)c2sc(CO)cc21
25 µg/mL (≈ 71.9 µM)	50 µg/mL (≈ 144 µM)	50 µg/mL (≈ 144 µM)	6.3 µg/mL (≈ 18.1 µM)	COC(=O)c1cc2c(s1)C(=O)C=C(Nc1ccc(Cl)cc1)C2=O
12.5 µg/mL (≈ 39.9 µM)	50 µg/mL (≈ 160 µM)	50 µg/mL (≈ 160 µM)	6.3 µg/mL (≈ 20.1 µM)	COC(=O)c1cc2c(s1)C(=O)C=C(Nc1ccccc1)C2=O
3.2 µg/mL (≈ 8.79 µM)	3.2 µg/mL (≈ 8.79 µM)	50 µg/mL (≈ 137 µM)	12.5 µg/mL (≈ 34.3 µM)	O=C1C(Nc2ccc(Br)cc2)=CC(=O)c2sc(CO)cc21
1.6 µg/mL (≈ 4.2 µM)	50 µg/mL (≈ 131 µM)	50 µg/mL (≈ 131 µM)	12.5 µg/mL (≈ 32.8 µM)	COC(=O)c1cc2c(s1)C(=O)C=C(Nc1ccc(C(F)(F)F)cc1)C2=O
25 µg/mL (≈ 52.8 µM)	3.2 µg/mL (≈ 6.76 µM)	6.3 µg/mL (≈ 13.3 µM)	1.6 µg/mL (≈ 3.38 µM)	COC(=O)c1cc2c(s1)C(=O)C(Cl)=C(Nc1ccc(I)cc1)C2=O
> 50 µg/mL	> 50 µg/mL	> 50 µg/mL	25 µg/mL (≈ 74.5 µM)	O=C1C(Nc2ccc(O)cc2)=C(Cl)C(=O)c2sc(CO)cc21
> 25 µg/mL	25 µg/mL (≈ 78.2 µM)	> 50 µg/mL	12.5 µg/mL (≈ 39.1 µM)	O=C1C(Nc2ccc(Cl)cc2)=CC(=O)c2sc(CO)cc21
6.3 µg/mL (≈ 18.1 µM)	12.5 µg/mL (≈ 35.9 µM)	0.8 µg/mL (≈ 2.3 µM)	3.2 µg/mL (≈ 9.2 µM)	COC(=O)c1cc2c(s1)C(=O)C(Cl)=C(Nc1ccccc1)C2=O
12.5 µg/mL (≈ 38 µM)	50 µg/mL (≈ 152 µM)	50 µg/mL (≈ 152 µM)	0.4 µg/mL (≈ 1.21 µM)	COC(=O)c1cc2c(s1)C(=O)C=C(Nc1ccc(O)cc1)C2=O
3.2 µg/mL (≈ 9.15 µM)	50 µg/mL (≈ 143 µM)	25 µg/mL (≈ 71.5 µM)	1.6 µg/mL (≈ 4.57 µM)	COc1ccc(NC2=C(Cl)C(=O)c3sc(CO)cc3C2=O)cc1

SMILES	MIC (Pichia kudriavzevii)	MIC (Aspergillus niger)	MIC (Candida albicans)	MIC (Candida tropicalis)
Nc1nc(=O)[nH]cc1F [FLUCYTOSINE]	6.3 µg/mL (≈ 48.8 µM)	12.5 µg/mL (≈ 96.8 µM)	6.3 µg/mL (≈ 48.8 µM)	12.5 µg/mL (≈ 96.8 µM)
